Series [1] addresses T1, AChE (Homo sapiens, UniProt P22303). Kind of series: biochemical.
The target of series [2] is T2, BChE (Homo sapiens, UniProt P06276). In words: biochemical. The series is classed as biochemical. The settings on record: for fold better BChE inhibitory activity in comparison with positive control: vs donepezil (positive control).
Series [3] addresses T2, BChE. In words: Enzyme kinetic study. It counts as biochemical. In short, it runs like this:
(§1)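 Inhibition type and Km taken from Lineweaver–Burk double-reciprocal plots. Ki derived from secondary plots of line slope versus inhibitor concentration and of 1/Vmax versus inhibitor concentration. Cholinesterase activity was measured by a modified Ellman method.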

Series [4] in a line: Toxicity assay on SH-SY5Y. It counts as cell-based. To be noted: human, SH-SY5Y neuroblastoma cells. Summed up: (§2)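 SH-SY5Y cells were cultured in DMEM/F12 with 15% fetal bovine serum, 100 units/mL penicillin and 100 μg/mL streptomycin. Viability was read by MTT after 72 h exposure to test compound. Results are mean ± SEM of five independent experiments, each in triplicate; p < 0.05 was taken as significant.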

In series [5] the test system is SH-SY5Y neuroblastoma cell line. In words: Toxicity assay on SH-SY5Y. To be noted: concentrations below 50 μM; 72 h; MTT. It counts as cell-based. Summed up:
as §2

The subject of a further series is GSK-3β mRNA. Kind of series: GSK-3β mRNA level by quantitative PCR in SH-SY5Y. It counts as cell-based.
In the next series the test system is GSK-3α mRNA. In words: GSK-3α mRNA level by quantitative PCR in SH-SY5Y. It counts as cell-based. The settings on record: 25 μM. In short, it runs like this:
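Cells were exposed to test compound at 25 μM. Total RNA was extracted with RNX-plus reagent following the manufacturer's protocol, and transcript levels were then quantified by real-time PCR.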

The target in series [6] is T1, AChE. In words: Enzyme kinetic study. The series is classed as biochemical. Summed up: as §1

“Also recorded” adds a separate entry of the source.

What is called inhibition is the relative decrease from the control value, in per cent. A word on the IC50: it is the concentration at which inhibition is half-maximal. By Ki is commonly meant a dissociation constant, usually derived from enzyme kinetics or from competition with a known ligand. One may read the viability as a read-out of living cells in per cent, often relative to untreated cells. Low readings indicate a greater loss of cells, high ones better survival.

T2 sequence (P06276 29-602, species assumed): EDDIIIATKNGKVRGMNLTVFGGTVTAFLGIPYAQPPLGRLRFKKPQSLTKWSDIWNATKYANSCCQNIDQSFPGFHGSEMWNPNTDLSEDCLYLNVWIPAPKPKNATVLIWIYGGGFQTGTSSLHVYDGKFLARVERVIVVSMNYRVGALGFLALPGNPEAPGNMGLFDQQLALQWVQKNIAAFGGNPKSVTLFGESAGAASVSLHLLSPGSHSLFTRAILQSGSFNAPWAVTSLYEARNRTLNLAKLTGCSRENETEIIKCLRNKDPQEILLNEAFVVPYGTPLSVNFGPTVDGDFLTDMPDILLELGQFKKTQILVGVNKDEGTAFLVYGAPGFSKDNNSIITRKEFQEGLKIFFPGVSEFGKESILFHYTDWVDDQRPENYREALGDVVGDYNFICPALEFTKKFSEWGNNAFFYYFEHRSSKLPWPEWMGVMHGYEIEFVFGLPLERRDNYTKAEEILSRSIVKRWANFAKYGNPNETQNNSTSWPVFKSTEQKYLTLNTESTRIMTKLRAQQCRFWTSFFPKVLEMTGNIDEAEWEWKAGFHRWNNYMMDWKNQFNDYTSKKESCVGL
T1 sequence (P22303 32-614): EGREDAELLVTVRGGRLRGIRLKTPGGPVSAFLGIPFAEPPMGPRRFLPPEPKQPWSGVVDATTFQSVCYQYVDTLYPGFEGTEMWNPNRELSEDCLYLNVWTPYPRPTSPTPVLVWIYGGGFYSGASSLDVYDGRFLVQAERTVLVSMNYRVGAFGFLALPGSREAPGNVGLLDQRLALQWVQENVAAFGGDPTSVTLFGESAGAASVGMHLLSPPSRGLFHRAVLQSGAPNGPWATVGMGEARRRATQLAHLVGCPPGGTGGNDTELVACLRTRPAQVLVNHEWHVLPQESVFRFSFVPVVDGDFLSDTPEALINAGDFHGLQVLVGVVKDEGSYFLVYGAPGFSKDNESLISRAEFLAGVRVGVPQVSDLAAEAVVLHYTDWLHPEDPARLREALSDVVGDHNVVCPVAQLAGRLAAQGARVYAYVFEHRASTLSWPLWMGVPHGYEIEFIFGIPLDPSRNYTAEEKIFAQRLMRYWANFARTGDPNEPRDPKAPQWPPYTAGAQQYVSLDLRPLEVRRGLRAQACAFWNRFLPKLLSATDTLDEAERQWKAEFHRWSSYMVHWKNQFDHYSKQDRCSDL

For `CC[n+]1cccc(CNC(=O)c2ccc(CN3C(=O)c4ccccc4C3=O)cc2)c1` [Compound 7q], at AChE [1] (read-out: AChE % inhibition at 50 μM), the inhibition at 50 µM was determined as 33.6 ± 2.9%. At BChE [2], this compound yielded a concentration for half-maximal inhibition (IC50) of 490 ± 40 nM.
At AChE [1], `O=C(NCc1ccc[n+](Cc2cccc(F)c2)c1)c1ccc(CN2C(=O)c3ccccc3C2=O)cc1.[Cl-]` [Compound 7c] registered a half-maximal inhibitory concentration (IC50) of 3980 ± 210 nM. Besides, at BChE [2], the concentration for half-maximal inhibition (IC50) is 80 ± 10 nM and the “fold better BChE inhibitory activity in comparison with positive control” value amounted to 132 fold. The affinity on BChE [3], expressed as Ki, was 130 nM. Further, the inhibition mode entry on BChE [3] (Lineweaver-Burk plot, BChE) is on record as “mixed-type inhibition mode; also recorded: mixed inhibitor”. The compound further showed a viability at 72 h, 50 µM in series [4] of about 80%. Further, the “toxicity on SH-SY5Y at fewer concentrations” value in series [5] is given as “did not exhibit any toxicity”. Also, the “reduction of GSK-3β mRNA level” value in the series on GSK-3β mRNA (25 μM) is recorded as 25%. The “mRNA level of GSK-3β” value in the series on GSK-3β mRNA (25 μM, relative to control group) was about 75%. Also, the “effect on mRNA level of GSK-3β (in words)” value with GSK-3β mRNA (SH-SY5Y, compared to control group) is listed as “decreased; also recorded: could reduce the mRNA level of GSK-3β”. In addition, the “effect on the mRNA level of GSK3α” value in the series with GSK-3α mRNA is on record as “no noticeable effect”.
As to `O=C(NCc1ccc[n+](Cc2ccccc2F)c1)c1ccc(CN2C(=O)c3ccccc3C2=O)cc1` [Compound 7b], the IC50 on AChE [1] turned out to be 1190 ± 450 nM; against BChE [2], 310 ± 20 nM.
On the same counts, the results for `O=C(NCc1ccc[n+](Cc2cccc(Br)c2)c1)c1ccc(CN2C(=O)c3ccccc3C2=O)cc1` [Compound 7i] are 2100 ± 490 nM and 150 ± 10 nM.
On the same counts, the results for `O=C(NCc1ccc[n+](Cc2ccc([N+](=O)[O-])cc2)c1)c1ccc(CN2C(=O)c3ccccc3C2=O)cc1` [Compound 7l] are 5060 ± 2400 nM and 20400 ± 2550 nM.
Take `O=C(NCc1ccc[n+](Cc2ccc(Br)cc2)c1)c1ccc(CN2C(=O)c3ccccc3C2=O)cc1.[Br-]` [Compound 7j]: the concentration for half-maximal inhibition (IC50) against AChE [1] was determined as 260 ± 70 nM. At AChE [6], this compound showed an inhibition constant Ki of 940 nM. The “secondary inhibition constant (Kis)” value on AChE [6] (1/Vmax vs inhibitor concentration, AChE) was 4.29 µM. Further, the inhibition mode result against AChE [6] (Lineweaver-Burk plot, AChE) is recorded as “mixed mode of inhibition; also recorded: mixed-type inhibition pattern”.
Compound `O=C(NCc1ccc[n+](Cc2ccccc2)c1)c1ccc(CN2C(=O)c3ccccc3C2=O)cc1.[Br-]` [Compound 7a] had an IC50 against AChE [1] of 9710 ± 830 nM. Moreover, at BChE [2], 320 ± 60 nM corresponded to half-maximal inhibition (IC50) and the “fold better BChE inhibitory activity in comparison with positive control” value is reported as “around 33 fold”.
Consider `CCCCC[n+]1cccc(CNC(=O)c2ccc(CN3C(=O)c4ccccc4C3=O)cc2)c1` [Compound 7p], for which the figures for the half-maximal inhibitory concentration (IC50) against AChE [1] and on BChE [2] were 6290 ± 760 nM and 18600 ± 1210 nM, respectively.
With `O=C(NCc1ccc[n+](Cc2cccc(Cl)c2)c1)c1ccc(CN2C(=O)c3ccccc3C2=O)cc1` [Compound 7f], the IC50 against AChE [1] is 2660 ± 880 nM; against BChE [2], 560 ± 190 nM.
As to `O=C(NCc1ccc[n+](Cc2ccc(F)cc2)c1)c1ccc(CN2C(=O)c3ccccc3C2=O)cc1` [Compound 7d], the half-inhibitory concentration (IC50) at AChE [1] came out at 11100 ± 1290 nM; on BChE [2], 330 ± 10 nM.

Values taken from PMC11635510 (ACS Omega, 2024).
